According to ChEMBL document CHEMBL4020824, “Discovery of Potent and Orally Bioavailable Dihydropyrazole GPR40 Agonists” (J Med Chem, 2018):
Calls of active or inactive are those of the source. No cut-off for these calls is given here.

Assays:
[1] = Tmax in cynomolgus monkey at 1 mg/kg, po administered as single dose measured up to 24 hrs post dose by LC-MS/MS analysis; format: ADME, organism-based, Macaca fascicularis; conditions: in vivo
[2] = Volume of distribution at steady state in cynomolgus monkey at 0.5 mg/kg, iv administered as single dose measured up to 24 hrs post dose by LC-MS/MS analysis; format: ADME, organism-based, Macaca fascicularis; conditions: in vivo, read-out: Vdss
[3] = Half life in Beagle dog at 0.5 mg/kg, iv administered as single dose measured up to 24 hrs post dose by LC-MS/MS analysis; format: ADME, organism-based, Canis lupus familiaris; conditions: in vivo
[4] = Volume of distribution at steady state in CD1 mouse at 1 mg/kg, iv via bolus dose or 1 mg/kg, po administered as single dose measured up to 24 hrs post dose by LC-MS/MS analysis; format: ADME, organism-based; conditions: in vivo, read-out: Vdss
[5] = Clearance in cynomolgus monkey at 0.5 mg/kg, iv administered as single dose measured up to 24 hrs post dose by LC-MS/MS analysis; format: ADME, organism-based, Macaca fascicularis; conditions: in vivo
[6] = Cmax in C57BL6 mouse at 1 mg/kg, po administered as single dose measured up to 24 hrs post dose by LC-MS/MS analysis; format: ADME, organism-based; parameters: dose 1 mg/kg, route oral; conditions: in vivo
[7] = Volume of distribution at steady state in Beagle dog at 0.5 mg/kg, iv administered as single dose measured up to 24 hrs post dose by LC-MS/MS analysis; format: ADME, organism-based, Canis lupus familiaris; conditions: in vivo, read-out: Vdss
[8] = Oral bioavailability in C57BL6 mouse at 1 mg/kg administered as single dose measured up to 24 hrs post dose by LC-MS/MS analysis; format: ADME, organism-based; conditions: in vivo
[9] = Stability in rat liver microsomes assessed as parent compound remaining at 1 to 3 uM incubated for 20 mins in presence NADPH measured up to 90 mins by LC/MS/MS analysis; format: ADME, microsome; conditions: liver microsomes, read-out: Stability
Method in brief: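 Human or rat liver microsomal incubations. The read-outs were % parent remaining, % D-ring dealkylation metabolites, % GSH adducts, and half-life (min). The metabolites followed were CYP450-mediated oxidative de-alkylation products (phenols) and GSH conjugates.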

[10] = Oral bioavailability in Sprague-Dawley rat at 3 mg/kg administered via gavage as single dose measured up to 24 hrs post dose by LC-MS/MS analysis; format: ADME, organism-based; conditions: in vivo
Mus musculus = assay: Antidiabetic activity in C57BL/6J mouse assessed as reduction in plasma glucose excursion at 3 mg/kg, po administered 1 hr prior to glucose challenge measured after 120 mins in presence of DPP4 inhibitor BMS-538305 by OGTT assay; format: functional, organism-based

## COc1cc(N2CC[C@@H](Oc3ccc(N4N=C(C(F)(F)F)[C@@H](C)[C@@H]4CC(=O)O)cc3)[C@H](C)C2)c(Cl)cn1
[1]
  Tmax: 5 h
[2]
  Vd: 0.7 L/kg
[3]
  half-life: 5.2 h
[4]
  Vd: 0.4 L/kg
[5]
  clearance: 0.7 mL/min/kg
[6]
  Cmax: 6 µM
[7]
  Vd: 0.6 L/kg
[8]
  bioavailability: 100%
[9]
  remaining at 20 min, up to 3 µM: 75%
[10]
  bioavailability: 47%
Mus musculus
  Activity: Active
